Screening data (PubChem)
This is a sample that favours compounds with a hit; in the whole collection about 2% have one here.
GPR7 antag – human neuropeptides B/W receptor 1 antagonism. P48145. GPR7-expressing cells, fluorescence antagonist assay. inhibition, % at 4.4 µM. 290,000 tested, 1.1% active; in the data active = inhibition above about 16%, passing the limit was not always enough;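 note: cells stimulated with the agonist NPW; 0% = agonist with vehicle and 100% = vehicle without agonist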
CRFR2-BP ag – agonists of human CRF-binding protein/CRF-R2 receptor complex; activation, % at 13.2 µM; AID 588473; HEK293 CRF-R2/CRF-BP, calcium dye fluorescence (FLIPR); percent of saturating CRF peptide response; 350,000 tested, 0.46% active;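 active = activation of at least 50%, plus an integration ratio under a set limit after plate pattern correction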;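 note: plate controls were neutral control wells without compound for no effect and CRF at EC100 for full effect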
TRPML3 agonist – human mucolipin-3 channel agonism; Q8TDD5; HEK293 TRPML3-YFP, Fluo-8 calcium fluorescence; 100% = the carbachol control signal; activation, % at 3 µM; 220,000 tested, 0.29% active;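 active = activation above its plate's cutoff, the mean activation of the plate's test wells plus 3 SD, cut at about 12% in these data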;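 note: 0% = DMSO only wells and 100% = carbachol wells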
Target sequence (Q8TDD5 whole entry, looked up): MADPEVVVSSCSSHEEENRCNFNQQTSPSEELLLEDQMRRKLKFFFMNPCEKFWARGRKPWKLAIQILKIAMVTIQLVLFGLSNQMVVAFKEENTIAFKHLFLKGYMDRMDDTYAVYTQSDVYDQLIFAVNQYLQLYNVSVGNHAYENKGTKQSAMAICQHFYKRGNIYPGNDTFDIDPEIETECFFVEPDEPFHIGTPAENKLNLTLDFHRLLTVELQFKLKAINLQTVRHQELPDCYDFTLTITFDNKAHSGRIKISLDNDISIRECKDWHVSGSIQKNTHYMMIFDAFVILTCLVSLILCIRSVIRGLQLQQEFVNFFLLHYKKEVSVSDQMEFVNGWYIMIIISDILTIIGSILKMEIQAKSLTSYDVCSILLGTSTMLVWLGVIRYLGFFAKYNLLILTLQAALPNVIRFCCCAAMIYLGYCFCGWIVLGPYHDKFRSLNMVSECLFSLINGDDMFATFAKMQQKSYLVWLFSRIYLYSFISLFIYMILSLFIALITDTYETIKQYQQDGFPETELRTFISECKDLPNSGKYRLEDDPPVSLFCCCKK
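Material: HEK293 cells stably carrying human TRPML3-YFP; compound dosing: single dose, 3 µM final nominal compound, 0.3% DMSO final; incubation: 1-h 37 °C dye load, 5-s basal, 120-s post-compound reads; technique: Fluo-8 intracellular calcium fluorescence, excitation 470-495 nm, emission 515-575 nm; read-out basis: percent activation from peak-to-basal fluorescence ratio, scaled between DMSO and carbachol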
CRFBP-R2 block – antagonists of CRF-binding protein/CRF-R2 receptor complex. HEK293 CRF-R2/CRF-BP, CRF-induced calcium fluorescence. inhibition, % at 11.8 µM. 350,000 tested, 0.59% active;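 active = inhibition of the ligand-induced calcium signal above about 50% at the single tested concentration, limit read from the data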
zfTRPN1 agonist – agonists of zebrafish TRPN1 channel | HEK293 zebrafish TRPN1-YFP, Fluo-8 calcium fluorescence; 100% = response to 87 µM carbachol | activation, % at 3 µM | 220,000 tested, 0.18% active | AID 1424;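 active = activation above its plate's cutoff, the mean activation of test wells on that plate plus 3 SD, cut at about 19% in these data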;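 note: 0% = DMSO alone and 100% = 87 µM carbachol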
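System: zebrafish TRPN1-YFP in HEK293 cells / Dosing: 3 µM single point / Timing: dye loading 1 h at 37 °C, then 30 min room temperature / Signal: Fluo-8 calcium fluorescence, excitation 470-495 nm, emission 515-575 nm / Read-out basis: percent activation from peak over basal fluorescence ratio, control-normalized / Control set: high carbachol 87 µM, low DMSO alone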
* marks the source's active call; other numbers are inactive results; nt = no result shown.

SMILES	GPR7 antag	CRFR2-BP ag	TRPML3 agonist	CRFBP-R2 block	zfTRPN1 agonist
CC1(C)C[C@H](O)[C@@]23C[C@@H](OC2=O)[C@]2(C)C(=CCC4[C@@]5(C)CC[C@H](O)C(C)(C)C5CC[C@]42C)[C@@H]3C1 (some centres not stated)	nt	74*	nt	-43	nt
Cc1[nH]c(C)c(S(=O)(=O)NCCc2ccccc2)c1C(=O)N1CCCCC1	-3	1	nt	70*	nt
CCCCCCCCn1c2c(c(=N)c3ccccc31)CCC2	67*	1	0	-19	0
COc1ccc([N+](=O)[O-])cc1NC(=O)c1ccccc1SC	-14	-7	0	100*	-1
COc1ccc(CN(CC(=O)NCC2CCCO2)C(=O)CNS(=O)(=O)c2ccccc2)cc1 (configuration not stated)	-7	0	nt	2	nt
CCC(C)N1C(=O)/C(=C/c2c(NCCCOC(C)C)nc3c(C)cccn3c2=O)SC1=S (configuration not stated)	-6	59*	2	-122	2
Cc1ccc(NC(=O)c2nc3nccc(C)n3n2)cc1S(=O)(=O)N1CCCCC1	nt	-1	nt	3	nt
O=C(COc1ccccc1)N(Cc1ccco1)c1ccc(O)cc1	-7	-3	0	0	1
CCCNC(=O)c1ccc(CN2CCc3ccccc3C2)cc1	-8	-4	1	85*	2
COC(=O)CNC(=O)C1CCC(CNS(=O)(=O)c2cccc3nsnc23)CC1 (configuration not stated)	-20	-1	nt	-3	nt
O=C(COc1ccc([N+](=O)[O-])cc1)Nc1cccc2nsnc12	4	5	nt	1	nt
Cc1ccc(NS(=O)(=O)c2ccc(C(=O)N3CCCC(C(F)(F)F)C3)cc2)cc1 (configuration not stated)	nt	71*	nt	-28	nt
NC(N)=N/N=C/c1cccc([N+](=O)[O-])c1O	-14	-2	0	13	0
COc1cc(OC)cc(C(=O)Nc2ccc(S(=O)(=O)Nc3cnc4ccccc4n3)cc2)c1	nt	0	nt	65*	nt
C=CC[C@@H](CC(=O)N(CCO)Cc1ccccc1)C(=O)NC[C@H](OC(=O)[C@@H](CC=C)Cc1ccc(F)cc1)c1ccccc1	nt	2	nt	11	nt
N#Cc1cc(C(=O)c2cc(F)ccc2O)cn(-c2nccs2)c1=O	-7	341*	23*	-416	28*
O=C(COc1ccccc1/C=C\c1nc(O)c([N+](=O)[O-])c(=O)[nH]1)Nc1ccccc1	-5	-3	138*	11	321*
Brc1ccccc1-c1nnc(CSc2nncn2-c2ccccc2)o1	-1	-1	1	40	0
CCN1C(=O)/C(=C/c2ccc(N3CCCC3)cc2)NC1=S	10	258*	11	-302	42*
O=C(N/N=C/c1cc(Br)ccc1O)c1ccncc1	-6	6	0	-13	3
CCN(CC)C(=O)c1[nH]cnc1C(=O)Nc1ccon1	nt	1	nt	-3	nt
CCOC(=O)N1CCN(C(=O)CSc2nnc(-c3ccc(C(C)(C)C)cc3)o2)CC1	-6	-2	0	89*	1
COc1ccc(NC(=O)c2nc3nccc(C)n3n2)cc1S(=O)(=O)N1CCOCC1	nt	0	nt	108*	nt
COc1ccc(CCNc2nc3ccccc3n3nnnc23)cc1OC	-10	7	1	-8	2
CCOc1ccc2nc(N3CCOCC3)nc(C)c2c1	-4	-1	0	-20	-1
COc1ccc(S(=O)(=O)N(C)c2ccc(C(=O)Nc3ccccc3C(=O)N3CCOCC3)cc2)cc1OC	-30	-2	nt	-3	nt
O=[N+]([O-])c1ccc(Sc2ccccc2)nc1	-2	-6	0	54*	0
N#Cc1cc([N+](=O)[O-])ccc1NCCCn1ccnc1	1	0	nt	6	nt
COC(=O)Nc1nc2ccc(SC(C)C)cc2[nH]1	nt	-1	nt	0	nt
